This note sets out measurements from the RNAGym collection of RNA variant scans (doi:10.1002/anie.201605470).

B1: Osa-1-4 twister ribozyme (parent)
chain: CCGCCUAACACUGCCAAUGCCGGUCCCAAGCCCGGAUAAAAGUGGAGGGGGCGG

In this data set the parent is B1. Description: self-cleavage, relative activity (ratio to wild type); higher = more cleavage; co-transcriptional. The method, boiled down: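 The 48 positions downstream of the cleavage site in a DNA template for a 54-nucleotide Oryza sativa twister ribozyme carried 97 % wild-type base and 1 % of each other base. After in vitro transcription (2 h, 37 °C) with co-transcriptional self-cleavage, the RNA was reverse-transcribed with a template-switching oligonucleotide, PCR-amplified and deep-sequenced. Relative activity is the fraction cleaved, judged by reads with or without upstream sequence and normalised to wild type.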
As to CCGCCUACCACUGCCAAUGCCGGUCCCAAGCCCGGAUAAAAGUGGAGGGGGAGG, the self-cleavage was determined as 0.12.
Under CCGCCUACCACUGCCAAUGCCGGUCCCAAGCCCGGAUAAAAGUGGAGGGGGGGG stands 0.15; under CCGCCUACCACUGCCAAUGCCGGUCCCAAGCCCGGAUAAAAGUGGAGGGGGUGG, 0.09.
With CCGCCUACCACUGCCAAUGCCGUUCCCAAGCCCGGAUAAAAGUGGAGGGGGCGG, the self-cleavage amounted to 0.07.
For CCGCCUACCACUGCCAAUGCCGCUCCCAAGCCCGGAUAAAAGUGGAGGGGGCGG, the self-cleavage was 0.02.
With CCGCCUACCACUGCCAAUGCCGAUCCCAAGCCCGGAUAAAAGUGGAGGGGGCGG, the self-cleavage came to 0.08.
The result for CCGCCUACCACUGCCAAUGCCGGUCCCAAGCCCGGAUAAAAGUGGAGGGCGCGG reads 0.08.
The result for CCGCCUACCACUGCCAAUGCCGGUCCCAAGCCCGGAUAAAAGUGGAGGGAGCGG reads 0.06; that for CCGCCUACCACUGCCAAUGCCGGUCCCAAGCCCGGAUAAAAGUGGAGGGUGCGG, 0.08.
Under CCGCCUACCACUGCCAAUGCCGGUCCCAAGCCCGGAUAAAAAUGGAGGGGGCGG stands 0.06.
On to CCGCCUACCACUGCCAAUGCCGGUCCCAAGCCCGGAUAAAACUGGAGGGGGCGG, for which the self-cleavage came out at 0.04.
As to CCGCCUACCACUGCCAAUGCCGGUCCCAAGCCCGGAUAAAAUUGGAGGGGGCGG, the self-cleavage came to 0.04.
Under CCGCCUACCACUGCAAAUGCCGGUCCCAAGCCCGGAUAAAAGUGGAGGGGGCGG stands 0.21; under CCGCCUACCACUGCGAAUGCCGGUCCCAAGCCCGGAUAAAAGUGGAGGGGGCGG, 0.05.
Under CCGCCUACCACUGCUAAUGCCGGUCCCAAGCCCGGAUAAAAGUGGAGGGGGCGG stands 0.04; under CCGCCUACCACUGCCAAUGCCGGUCACAAGCCCGGAUAAAAGUGGAGGGGGCGG, 0.03; under CCGCCUACCACUGCCAAUGCCGGUCGCAAGCCCGGAUAAAAGUGGAGGGGGCGG, 0.02.
Under CCGCCUACCACUGCCAAUGCCGGUCUCAAGCCCGGAUAAAAGUGGAGGGGGCGG stands 0.06.
As for CCGCCUACCACUGCCAAUGCCGGUCCCAAGCCCGGAUAAAAGUGGAGGGGGCGA, the self-cleavage was 0.09.
CCGCCUACCACUGCCAAUGCCGGUCCCAAGCCCGGAUAAAAGUGGAGGGGGCGU: the self-cleavage was determined as 0.11.
The result for CCGCCUACCACUGCCAAUGCCGGUCCCAAGCCCGGAUAAAAGUGGAGGGGGCGC reads 0.06; that for CCGCCUACCACUGCCAAUGACGGUCCCAAGCCCGGAUAAAAGUGGAGGGGGCGG, 0.08.
Under CCGCCUACCACUGCCAAUGUCGGUCCCAAGCCCGGAUAAAAGUGGAGGGGGCGG stands 0.09; under CCGCCUACCACUGCCAAUGGCGGUCCCAAGCCCGGAUAAAAGUGGAGGGGGCGG, 0.03; under CCGCCUACCACUGCCAAUGCCGGUCCCAAGCCAGGAUAAAAGUGGAGGGGGCGG, 0.06.
Turning to CCGCCUACCACUGCCAAUGCCGGUCCCAAGCCGGGAUAAAAGUGGAGGGGGCGG, the self-cleavage stood at 0.03.
As to CCGCCUACCACUGCCAAUGCCGGUCCCAAGCCUGGAUAAAAGUGGAGGGGGCGG, the self-cleavage worked out at 0.06.
Under CCGCCUACCACUGCCAACGCCGGUCCCAAGCCCGGAUAAAAGUGGAGGGGGCGG stands 0.08.
CCGCCUACCACUGCCAAAGCCGGUCCCAAGCCCGGAUAAAAGUGGAGGGGGCGG: the self-cleavage turned out to be 0.07.
Under CCGCCUACCACUGCCAAGGCCGGUCCCAAGCCCGGAUAAAAGUGGAGGGGGCGG stands 0.17; under CCGCCUACCACUGCCAAUGCCGGGCCCAAGCCCGGAUAAAAGUGGAGGGGGCGG, 0.01; under CCGCCUACCACUGCCAAUGCCGGACCCAAGCCCGGAUAAAAGUGGAGGGGGCGG, 0.03.
As for CCGCCUACCACUGCCAAUGCCGGCCCCAAGCCCGGAUAAAAGUGGAGGGGGCGG, the self-cleavage amounted to 0.08.
The result for CCGCCUACCACUGCCAAUGCCGGUCCCAAGCCCGGAUAAAAGUGGAGGGGGCUG reads 0.06; that for CCGCCUACCACUGCCAAUGCCGGUCCCAAGCCCGGAUAAAAGUGGAGGGGGCCG, 0.02.
As for CCGCCUACCACUGCCAAUGCCGGUCCCAAGCCCGGAUAAAAGUGGAGGGGGCAG, the self-cleavage came out at 0.07.
Under CCGCCUACCACUUCCAAUGCCGGUCCCAAGCCCGGAUAAAAGUGGAGGGGGCGG stands 0.01; under CCGCCUACCACUACCAAUGCCGGUCCCAAGCCCGGAUAAAAGUGGAGGGGGCGG, 0.03.
Take CCGCCUACCACUCCCAAUGCCGGUCCCAAGCCCGGAUAAAAGUGGAGGGGGCGG: the self-cleavage is 0.07.
In the case of CCGCCUACCACUGCCAAUGCCGGUCCCAAGACCGGAUAAAAGUGGAGGGGGCGG, the self-cleavage came to 0.01.
CCGCCUACCACUGCCAAUGCCGGUCCCAAGGCCGGAUAAAAGUGGAGGGGGCGG: the self-cleavage was determined as 0.02.
For the variant CCGCCUACCACUGCCAAUGCCGGUCCCAAGUCCGGAUAAAAGUGGAGGGGGCGG, the self-cleavage worked out at 0.05.
CCGCCUACCACUGCCAAUGCCGGUCCCAAGCCCGGAUAAAAGUGGAGAGGGCGG: the self-cleavage came to 0.02.
Under CCGCCUACCACUGCCAAUGCCGGUCCCAAGCCCGGAUAAAAGUGGAGUGGGCGG stands 0.03; under CCGCCUACCACUGCCAAUGCCGGUCCCAAGCCCGGAUAAAAGUGGAGCGGGCGG, 0.02.
The result for CCGCCUACCACUGCCAAUGCCGGUCCCAAGCCCAGAUAAAAGUGGAGGGGGCGG reads 0.07; that for CCGCCUACCACUGCCAAUGCCGGUCCCAAGCCCCGAUAAAAGUGGAGGGGGCGG, 0.06; that for CCGCCUACCACUGCCAAUGCCGGUCCCAAGCCCUGAUAAAAGUGGAGGGGGCGG, 0.07.
The result for CCGCCUACCACUGCCAAUGCCGGUCCCAAGCCCGGAUAAAAGAGGAGGGGGCGG reads 0.08; that for CCGCCUACCACUGCCAAUGCCGGUCCUAAGCCCGGAUAAAAGUGGAGGGGGCGG, 0.04; that for CCGCCUACCACUGCCAAUGCCGGUCCAAAGCCCGGAUAAAAGUGGAGGGGGCGG, 0.13.
Regarding CCGCCUACCACUGCCAAUGCCGGUCCGAAGCCCGGAUAAAAGUGGAGGGGGCGG, the self-cleavage was found to be 0.03.
The result for CCGCCUACCACUGCCAAUGCCGGUCCCAAGCGCGGAUAAAAGUGGAGGGGGCGG reads 0.03; that for CCGCCUACCACUGCCAAUGCCGGUCCCAAGCUCGGAUAAAAGUGGAGGGGGCGG, 0.02.
As for CCGCCUACCACUGCCAAUGCCGGUCCCAAGCACGGAUAAAAGUGGAGGGGGCGG, the self-cleavage stood at 0.04.
As for CCGCCUACCACUGCCAAUGCCGGUCCCAAGCCCGGAUAAAAGUGGAGGCGGCGG, the self-cleavage was 0.02.
The result for CCGCCUACCACUGCCAAUGCCGGUCCCAAGCCCGGAUAAAAGUGGAGGUGGCGG reads 0.03; that for CCGCCUACCACUGCCAAUGCCGGUCCCAAGCCCGGAUAAAAGUGGAGGAGGCGG, 0.02.
As to CCGCCUACCACUGCCAAUGCCGGUCCCAAGCCCGGAUAAAAGUAGAGGGGGCGG, the self-cleavage came out at 0.07.
For the variant CCGCCUACCACUGCCAAUGCCGGUCCCAAGCCCGGAUAAAAGUUGAGGGGGCGG, the self-cleavage was 0.08.
The result for CCGCCUACCACUGCCAAUGCCGGUCCCAAGCCCGGAUAAAAGUCGAGGGGGCGG reads 0.07.
The result for CCGCCUACCACUGCCAAUGCCGGUCCCAAGCCCGGAUAAAAGUGGAGGGGUCGG reads 0.05.
For the variant CCGCCUACCACUGCCAAUGCCGGUCCCAAGCCCGGAUAAAAGUGGAGGGGACGG, the self-cleavage was found to be 0.06.
Under CCGCCUACCACUGCCAAUGCCGGUCCCAAGCCCGGAUAAAAGUGGAGGGGCCGG stands 0.03; under CCGCCUACCACUGUCAAUGCCGGUCCCAAGCCCGGAUAAAAGUGGAGGGGGCGG, 0.05.
As to CCGCCUACCACUGGCAAUGCCGGUCCCAAGCCCGGAUAAAAGUGGAGGGGGCGG, the self-cleavage was determined as 0.03.
On to CCGCCUACCACUGACAAUGCCGGUCCCAAGCCCGGAUAAAAGUGGAGGGGGCGG, for which the self-cleavage is 0.04.
Under CCGCCUACCACCGCCAAUGCCGGUCCCAAGCCCGGAUAAAAGUGGAGGGGGCGG stands 0.07.
Regarding CCGCCUACCACGGCCAAUGCCGGUCCCAAGCCCGGAUAAAAGUGGAGGGGGCGG, the self-cleavage was determined as 0.16.
As to CCGCCUACCACAGCCAAUGCCGGUCCCAAGCCCGGAUAAAAGUGGAGGGGGCGG, the self-cleavage was 0.06.
The result for CCGCCUACCACUGCCAAUGCCGGUCCCAAGCCCGUAUAAAAGUGGAGGGGGCGG reads 0.09; that for CCGCCUACCACUGCCAAUGCCGGUCCCAAGCCCGCAUAAAAGUGGAGGGGGCGG, 0.08.
Turning to CCGCCUACCACUGCCAAUGCCGGUCCCAAGCCCGAAUAAAAGUGGAGGGGGCGG, the self-cleavage is 0.08.
The result for CCGCCUACCACUGCCAAUGCCGGUCCCAAGCCCGGAUAAAAGUGAAGGGGGCGG reads 0.04; that for CCGCCUACCACUGCCAAUGCCGGUCCCAAGCCCGGAUAAAAGUGCAGGGGGCGG, 0.02; that for CCGCCUACCACUGCCAAUGCCGGUCCCAAGCCCGGAUAAAAGUGUAGGGGGCGG, 0.04.
Take CCGCCUACCACUGCCAAUGCGGGUCCCAAGCCCGGAUAAAAGUGGAGGGGGCGG: the self-cleavage turned out to be 0.05.
For CCGCCUACCACUGCCAAUGCUGGUCCCAAGCCCGGAUAAAAGUGGAGGGGGCGG, the self-cleavage turned out to be 0.06.
For CCGCCUACCACUGCCAAUGCAGGUCCCAAGCCCGGAUAAAAGUGGAGGGGGCGG, the self-cleavage turned out to be 0.09.
On to CCGCCUACCACUGCCAAUGCCGGUCCCAAGCCCGGAUAAAAGUGGAUGGGGCGG, for which the self-cleavage is 0.04.
For the variant CCGCCUACCACUGCCAAUGCCGGUCCCAAGCCCGGAUAAAAGUGGACGGGGCGG, the self-cleavage is 0.03.
Under CCGCCUACCACUGCCAAUGCCGGUCCCAAGCCCGGAUAAAAGUGGAAGGGGCGG stands 0.04; under CCGCCUACCACUGCCAAUGCCGGUCCCAAGCCCGGAGAAAAGUGGAGGGGGCGG, 0.1.
The result for CCGCCUACCACUGCCAAUGCCGGUCCCAAGCCCGGACAAAAGUGGAGGGGGCGG reads 0.07; that for CCGCCUACCACUGCCAAUGCCGGUCCCAAGCCCGGAAAAAAGUGGAGGGGGCGG, 0.06.
Under CCGCCUACCACUGCCAAUGCCUGUCCCAAGCCCGGAUAAAAGUGGAGGGGGCGG stands 0.07; under CCGCCUACCACUGCCAAUGCCCGUCCCAAGCCCGGAUAAAAGUGGAGGGGGCGG, 0.03; under CCGCCUACCACUGCCAAUGCCAGUCCCAAGCCCGGAUAAAAGUGGAGGGGGCGG, 0.09.
CCGCCUACCACUGCCAAUGCCGGUCCCAAUCCCGGAUAAAAGUGGAGGGGGCGG: the self-cleavage came out at 0.01.
On to CCGCCUACCACUGCCAAUGCCGGUCCCAAACCCGGAUAAAAGUGGAGGGGGCGG, for which the self-cleavage turned out to be 0.01.
The result for CCGCCUACCACUGCCAAUGCCGGUCCCAACCCCGGAUAAAAGUGGAGGGGGCGG reads 0.03; that for CCGCCUACCACUGCCAAUGCCGGUUCCAAGCCCGGAUAAAAGUGGAGGGGGCGG, 0.07; that for CCGCCUACCACUGCCAAUGCCGGUGCCAAGCCCGGAUAAAAGUGGAGGGGGCGG, 0.03.
For CCGCCUACCACUGCCAAUGCCGGUACCAAGCCCGGAUAAAAGUGGAGGGGGCGG, the self-cleavage is 0.05.
Under CCGCCUACCACUGCCAAUACCGGUCCCAAGCCCGGAUAAAAGUGGAGGGGGCGG stands 0.07; under CCGCCUACCACUGCCAAUCCCGGUCCCAAGCCCGGAUAAAAGUGGAGGGGGCGG, 0.08.
Turning to CCGCCUACCACUGCCAAUUCCGGUCCCAAGCCCGGAUAAAAGUGGAGGGGGCGG, the self-cleavage was determined as 0.06.
